For orientation: EC50 means the concentration at which the effect is half-maximal. A word on the IC50: it is the midpoint of a concentration-inhibition curve. By CC50 is commonly meant the concentration that lowers cell viability or growth by half. Low values mean harm at low concentration, high ones better tolerance by the cells.

We go through 17 compounds from ChEMBL document CHEMBL1137351, “Discovery of conformationally constrained tetracyclic compounds as potent hepatitis C virus NS5B RNA polymerase inhibitors” (J Med Chem, 2006).

In series [1] the test system is Huh-5-2. The experiment in a line: Inhibition of replication of HCV 1b BK RNA in Huh5-2 cells in presence of 10% fetal calf serum. Particulars: Homo sapiens, genotype 1b BK; call rule not given here. Type of series: functional, cell-based, Hepacivirus hominis. In short, it runs like this:
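Huh-5-2 cells carrying the HCV replicon, assayed in medium with 10% FCS. EC50 is the mean of three independent experiments, with standard deviations within 30% of the mean.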

Series [2] addresses RNA-directed RNA polymerase (Hepacivirus hominis, UniProt O39930). Description: Inhibition of HCV NS5B RNA polymerase.
Series [3] in a line: (§1) Permeability across Caco-2 cells. Type of series: ADME, cell-based. Particulars: human, read-out: permeability.
Series [4] relates to Caco-2. Description: Cytotoxicity against Caco-2 cells. Particulars: Homo sapiens. The series is classed as functional.
Series [5] relates to Huh-5-2. Description: Inhibition of replication of HCV 1b BK RNA in Huh5-2 cells in presence of 10% fetal calf serum and 4% human serum albumin. Type of series: functional, cell-based, Hepacivirus hominis. Particulars: genotype 1b BK. Summed up: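 Huh-5-2 replicon cells in medium with 10% FCS plus 4% human serum albumin. EC50 is the average of two experiments.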
For series [6], the system named is Caco-2. The series is described as §1. Type of series: ADME, cell-based. Particulars: human.

Chain of RNA-directed RNA polymerase (O39930 whole entry): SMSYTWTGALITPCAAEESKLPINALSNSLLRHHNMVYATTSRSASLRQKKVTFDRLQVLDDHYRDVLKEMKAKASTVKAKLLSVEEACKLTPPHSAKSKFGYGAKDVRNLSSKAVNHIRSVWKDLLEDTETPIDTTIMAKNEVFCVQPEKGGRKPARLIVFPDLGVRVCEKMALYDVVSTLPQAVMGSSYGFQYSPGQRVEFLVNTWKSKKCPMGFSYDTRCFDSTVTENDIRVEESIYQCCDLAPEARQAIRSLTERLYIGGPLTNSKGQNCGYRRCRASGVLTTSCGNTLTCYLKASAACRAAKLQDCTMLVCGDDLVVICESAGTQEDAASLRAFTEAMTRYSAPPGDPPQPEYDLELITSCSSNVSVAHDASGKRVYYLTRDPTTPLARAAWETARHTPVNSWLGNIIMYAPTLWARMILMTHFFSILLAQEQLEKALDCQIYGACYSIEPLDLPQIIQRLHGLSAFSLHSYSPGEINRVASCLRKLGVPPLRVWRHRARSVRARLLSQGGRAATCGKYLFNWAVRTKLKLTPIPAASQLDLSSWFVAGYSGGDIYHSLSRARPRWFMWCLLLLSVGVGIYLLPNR

For `O=C(O)c1ccc2c(C3CCCCC3)c3n(c2c1)Cc1ccccc1-3`, the 50% effective concentration (EC50) in the series with Huh-5-2 [1] was above 10 µM. In series [2], it took 0.21 µM to reach half-maximal inhibition (IC50).
For `O=C(O)c1ccc2c(C3CCCCC3)c3n(c2c1)CCOc1ccccc1-3` the same measures were 0.86 µM and 0.026 µM.
Consider `O=C(O)c1ccc2c(C3CCCCC3)c3n(c2c1)COc1ccccc1-3`, for which the EC50 in the series on Huh-5-2 [1] turned out to be 4.2 µM. In addition, the IC50 in series [2] was found to be 0.14 µM.
`Cn1c(-c2ccc(OCc3ccccc3)cc2)c(C2CCCCC2)c2ccc(C(=O)O)cc21` displayed an IC50 in series [2] of 0.12 µM.
Consider `CN(C)CCN1CCn2c(c(C3CCCCC3)c3ccc(C(=O)O)cc32)-c2ccccc21.Cl.Cl`, for which the Papp in series [3] worked out at 19.2 ×10⁻⁶ cm/s. This compound returned a CC50 in the series with Caco-2 [4] above 20 µM. For the same compound, the EC50 with Huh-5-2 [5] amounted to 0.2 µM; in the series with Huh-5-2 [1], 0.053 µM. In series [2], this compound returned an IC50 of 0.018 µM.
On to `CC(=O)N1CCn2c(c(C3CCCCC3)c3ccc(C(=O)O)cc32)-c2ccccc21`, for which the result in the series with Caco-2 [6] was Active. The compound also yielded a CC50 with Caco-2 [4] above 20 µM. Also, the EC50 in the series with Huh-5-2 [1] came to 1.1 µM. Half-maximal inhibition in series [2] (IC50) required 0.12 µM.
With `O=C(O)c1ccc2c(C3CCCCC3)c3n(c2c1)CCN(CCc1ccccc1)c1ccccc1-3`, the outcome with Caco-2 [6] was Active. In the series on Caco-2 [4], this compound showed a CC50 above 20 µM. In the series with Huh-5-2 [1], the EC50 worked out at 0.31 µM. Further, 0.026 µM corresponded to half-maximal inhibition in series [2] (IC50).
For the compound `CN(C)C(=O)CN1CCn2c(c(C3CCCCC3)c3ccc(C(=O)O)cc32)-c2ccccc21`, the Papp in series [3] came out at 51.9 ×10⁻⁶ cm/s. In the series on Caco-2 [4], the CC50 was above 20 µM. Moreover, the half-maximal effective concentration (EC50) in the series on Huh-5-2 [5] stood at 4.3 µM; with Huh-5-2 [1] it was 0.21 µM. In series [2], this compound yielded an IC50 of 0.024 µM.
For `O=C(O)c1ccc2c(C3CCCCC3)c3n(c2c1)CCN(Cc1ccccc1)c1ccccc1-3`, in the series with Caco-2 [6], the result was Active. Besides, in the series on Caco-2 [4], the CC50 is above 20 µM. Moreover, the EC50 with Huh-5-2 [1] came out at 0.55 µM. This compound returned an IC50 in series [2] of 0.041 µM.
For the compound `CN1CCn2c(c(C3CCCCC3)c3ccc(C(=O)O)cc32)-c2ccccc21`, in the series on Caco-2 [6], the outcome was Active. Further, the CC50 in the series on Caco-2 [4] is above 20 µM. Further, the EC50 in the series with Huh-5-2 [5] worked out at 6.5 µM; in the series with Huh-5-2 [1] it was 0.59 µM. In series [2], this compound gave an IC50 of 0.019 µM.
Turning to `CC(C)N1CCn2c(c(C3CCCCC3)c3ccc(C(=O)O)cc32)-c2ccccc21`, the result in the series with Caco-2 [6] was Active. Moreover, the CC50 in the series with Caco-2 [4] is above 20 µM. Moreover, in the series with Huh-5-2 [1], the EC50 was 1.5 µM. Further, in series [2], the IC50 stood at 0.036 µM.
In the case of `O=C(O)c1ccc2c(C3CCCCC3)c3n(c2c1)CCSc1ccccc1-3`, the EC50 in the series with Huh-5-2 [1] was 1.4 µM. Inhibition in series [2] was half-maximal at 0.038 µM (IC50).
Regarding `O=C(O)c1ccc2c(C3CCCCC3)c3n(c2c1)CCOc1cc(OCc2ccccc2)ccc1-3`, in series [2], the IC50 is 0.017 µM.
As to `O=C(O)c1ccc2c(C3CCCCC3)c3n(c2c1)CCCc1ccccc1-3`, in the series on Huh-5-2 [1], the EC50 was 3 µM. Inhibition in series [2] was half-maximal at 0.077 µM (IC50).
For `O=C(O)c1ccc2c(C3CCCCC3)c3n(c2c1)CCc1ccccc1-3` the same measures were 6 µM and 0.14 µM.
As for `Cl.O=C(O)c1ccc2c(C3CCCCC3)c3n(c2c1)CCNc1ccccc1-3`, in series [3], the Papp stood at 55.9 ×10⁻⁶ cm/s. The compound also registered a CC50 in the series with Caco-2 [4] above 20 µM. Also, the values for the EC50 in the series with Huh-5-2 [5] and in the series with Huh-5-2 [1] were above 10 µM and 0.57 µM, respectively. For the same compound, in series [2], the IC50 was 0.021 µM.
For `Cl.Cl.O=C(O)c1ccc2c(C3CCCCC3)c3n(c2c1)CCN(CCN1CCCCC1)c1ccccc1-3`, in that order: 18.6 ×10⁻⁶ cm/s, above 20 µM, 0.084 µM, 0.035 µM and 0.009 µM.
